Screening results: PubChem BioAssay, Johns Hopkins Ion Channel Center
Only some compounds are listed: those with a hit (about 3.8% of all), similar ones and a draw of the others.
hERG protect = shields human hERG channel from block by proarrhythmic agents. hit rate 0.51% among 310,000. Q12809. CHO-hERG, FluxOR thallium flux, dofetilide IC70 present. activation (rescue from dofetilide block), less the hit threshold, % at 10 µM;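 active = activation above the mean of controls blocked by dofetilide plus 5 SD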;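 note: thallium influx through hERG after potassium depolarization seen as dye fluorescence rise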
Target sequence (Q12809 whole entry, looked up): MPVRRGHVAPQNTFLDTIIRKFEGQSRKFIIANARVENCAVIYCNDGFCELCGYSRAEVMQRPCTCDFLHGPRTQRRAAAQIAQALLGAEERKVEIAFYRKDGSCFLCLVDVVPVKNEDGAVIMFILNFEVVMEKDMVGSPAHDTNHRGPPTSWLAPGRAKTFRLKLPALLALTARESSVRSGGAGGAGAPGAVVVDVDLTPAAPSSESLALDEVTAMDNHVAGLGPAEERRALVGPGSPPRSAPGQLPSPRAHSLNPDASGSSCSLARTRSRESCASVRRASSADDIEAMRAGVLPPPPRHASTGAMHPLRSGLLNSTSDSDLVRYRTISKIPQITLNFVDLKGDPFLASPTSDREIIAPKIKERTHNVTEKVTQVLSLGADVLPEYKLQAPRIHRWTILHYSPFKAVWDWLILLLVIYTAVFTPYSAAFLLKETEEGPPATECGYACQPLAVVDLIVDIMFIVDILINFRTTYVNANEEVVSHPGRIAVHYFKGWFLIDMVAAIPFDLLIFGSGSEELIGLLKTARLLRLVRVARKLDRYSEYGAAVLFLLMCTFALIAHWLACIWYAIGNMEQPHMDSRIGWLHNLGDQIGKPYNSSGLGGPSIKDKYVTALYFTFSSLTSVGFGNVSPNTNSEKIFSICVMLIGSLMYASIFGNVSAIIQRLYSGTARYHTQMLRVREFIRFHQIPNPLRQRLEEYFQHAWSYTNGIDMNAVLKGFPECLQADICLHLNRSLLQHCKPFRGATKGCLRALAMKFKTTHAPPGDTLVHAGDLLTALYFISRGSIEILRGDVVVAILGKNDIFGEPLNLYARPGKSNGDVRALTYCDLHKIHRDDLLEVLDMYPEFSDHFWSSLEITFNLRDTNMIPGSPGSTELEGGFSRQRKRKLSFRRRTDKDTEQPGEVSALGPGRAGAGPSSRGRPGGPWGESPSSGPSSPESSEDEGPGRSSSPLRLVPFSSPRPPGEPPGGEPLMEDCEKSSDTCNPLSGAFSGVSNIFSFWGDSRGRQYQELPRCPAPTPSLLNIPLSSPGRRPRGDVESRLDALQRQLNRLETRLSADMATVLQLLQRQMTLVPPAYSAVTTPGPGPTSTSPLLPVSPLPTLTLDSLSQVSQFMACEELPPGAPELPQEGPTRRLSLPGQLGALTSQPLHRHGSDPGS
KCNQ1 act = human KCNQ1 channel potentiation or activation; P51787; CHO-K1 KCNQ1, thallium flux FluxOR fluorescence; hits give high values; B-score at 10 µM; hit rate 0.35% among 310,000;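 active = fluorescence ratio B-score, a plate-corrected score, at least three library SD, with initial intensity B-score within 5 SD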
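Assay system: CHO-K1 cells stably expressing KCNQ1; Medium: assay buffer with matched DMSO; Also added: K+/Tl+ depolarizing stimulus; Dosing: single dose; Timing: dye 90 min, compound 20 min, room temperature; Measured by: kinetic FluxOR thallium fluorescence, 10-s 1-Hz baseline, 110-s post-stimulus read; Read-out: peak-minus-minimum fluorescence over initial fluorescence, negative-control normalized, B-scored.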
KCNK3 block = human KCNK3 channel inhibition, primary screen | CHO-KCNK3 thallium flux, FluxOR fluorescence; hits give low values | B-score at 10 µM | hit rate 0.84% among 340,000 | AID 602410;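 active = B-score under library mean minus 4 SD, starting fluorescence ratio at most library mean plus 5 SD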;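 note: more negative B-score means stronger inhibition of thallium flux through KCNK3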
KCNK9 block = inhibitors of human KCNK9 two-pore domain potassium channel. AID 488922. HEK293 KCNK9, FluxOR thallium flux fluorescence; hits give low values. B-score at 10 µM. hit rate 1.2% among 310,000;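 active = ratio B-score over 3 SD below the library mean, with starting fluorescence within 5 SD of its mean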;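 note: negative B-score means less thallium flux so channel inhibition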
Kir21 block = inhibitors of mouse Kir2.1 inward-rectifier potassium channel. HEK293-Kir2.1, FluxOR thallium flux fluorescence; hits give low values. P35561. hit rate 0.85% among 310,000. B-score at 10 µM;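 active = fluorescence ratio B-score at or below minus 3 SD of library scores, with starting-brightness B-score within 2 SD, cut at about -4.2 in these data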;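 note: channel flux triggered by added potassium and thallium sulfate stimulus; B-score of peak minus minimum fluorescence over baseline after thallium stimulus; more negative B-score means stronger Kir2.1 block with less thallium influx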
KCNQ1 block = human KCNQ1 channel inhibition; P51787; AID 2642; hit rate 1.3% among 310,000; B-score at 10 µM; CHO-K1 KCNQ1, FluxOR thallium flux fluorescence; hits give high values;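 active = compounds whose thallium flux B-score, printed positive for inhibition, exceeds three library SD while starting fluorescence stays within three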;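 note: channel opened by potassium depolarization with thallium stimulus after 20 min compound exposure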
KCNK3 inh conf = human KCNK3 channel inhibition, confirmation assay. shares compounds with KCNK3 block. CHO-KCNK3 thallium flux, FluxOR fluorescence; 0% buffer, 100% carvedilol maximal block. ratio percent of control, % at 10 µM. hit rate 99% among 2,400. AID 651638;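 active = ratio percent of control, averaged over triplicates, above buffer control mean plus 5 SD, cut at about 64% in these data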;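 note: ratio is the fluorescence rise from min to max over baseline after thallium stimulus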
KCNK3 noninduced = activity in cells without induced KCNK3 expression. non-induced KCNK3 parental cells, FluxOR thallium flux; hits give low values. shares compounds with KCNK3 block. AID 651747. thallium flux ratio (lower = more inhibition) at 10 µM. hit rate 40% among 2,400;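 active = thallium flux ratio, averaged over three wells, more than 5 SD below the buffer control mean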;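 note: host cells are CHO cells without KCNK3 induction; ratio is peak minus trough fluorescence over baseline then normalized to buffer controls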
Active calls of the source: *.

`N#Cc1ccc(OCCN2CCc3ccccc3C2)cc1` gave hERG protect -9.3, KCNQ1 act inactive, KCNK3 block inactive, KCNK9 block inactive, Kir21 block 0.52 and KCNQ1 block inactive.
For O=C(N/N=C/c1ccccc1F)c1cccc(NC(=O)c2ccccc2Cl)c1 the results were hERG protect -10.1, KCNQ1 act inactive, KCNK3 block -8.79*, KCNK9 block inactive, Kir21 block 1.18, KCNQ1 block inactive, KCNK3 inh conf 106.7* and KCNK3 noninduced 0.157*.
`CCOc1ccc(NC(=O)CN(C)C(=O)CCCOc2ccc(Cl)c(C)c2)cc1OCC` gave hERG protect -6.4, KCNQ1 act inactive, KCNK3 block -9.9*, KCNK9 block inactive, Kir21 block 0.44, KCNQ1 block inactive, KCNK3 inh conf 92.7* and KCNK3 noninduced inactive.
`CCCc1cnc(N2CCN(C(=S)NC)CC2)nc1` gave hERG protect -8.6, KCNQ1 act inactive, KCNK3 block inactive, KCNK9 block inactive, Kir21 block -1.01 and KCNQ1 block inactive.
Cc1nn(C(C)(C)C)c(OC(=O)c2cccs2)c1S(=O)(=O)c1ccccc1 was read as hERG protect -14.9, KCNQ1 act inactive, KCNK3 block -10.1*, KCNK9 block inactive, Kir21 block 0.01, KCNQ1 block inactive, KCNK3 inh conf 117.3* and KCNK3 noninduced 0.15*.
Screening COc1ccc(OC)c(C(=O)NC2CCSc3ccccc32)c1 (configuration not stated) returned hERG protect -4.5, KCNQ1 act inactive, KCNK3 block inactive, KCNK9 block inactive, Kir21 block -0.06 and KCNQ1 block inactive.
CC(=O)C1=NN(c2ccc(Cl)cc2)C(c2ccc3c(c2)OCO3)N(C(C)=O)N1C (configuration not stated) was read as hERG protect -6.6, KCNQ1 act inactive, KCNK3 block -8.83*, KCNK9 block inactive, Kir21 block 0.06, KCNQ1 block inactive, KCNK3 inh conf 95.3* and KCNK3 noninduced 0.152*.
CCc1ccccc1NC(=S)/N=C(\N)Nc1nc(C)c2cc(C)ccc2n1 was read as hERG protect -9.2, KCNQ1 act inactive, KCNK3 block inactive, KCNK9 block inactive, Kir21 block 0.95 and KCNQ1 block inactive.
`Cc1ccc(C(=O)COc2ccc3ccc(=O)oc3c2)cc1` gave hERG protect -9.7, KCNQ1 act inactive, KCNK3 block inactive, KCNK9 block inactive, Kir21 block -0.4 and KCNQ1 block inactive.
For Cc1sc2nc(C3CC3)nc(N3CCN(C(=O)c4ccc(Cl)cc4)CC3)c2c1C the results were hERG protect -7.3, KCNQ1 act inactive, KCNK3 block -12.9*, KCNK9 block inactive, Kir21 block -0.29, KCNQ1 block 6*, KCNK3 inh conf 96.3* and KCNK3 noninduced 0.154*.
For CCOC(=O)/C(C#N)=C\c1ccc(CC)s1 the results were hERG protect -2.6, KCNQ1 act inactive, KCNK3 block inactive, KCNK9 block inactive, Kir21 block -0.47 and KCNQ1 block inactive.
`Clc1ccccc1OCCn1ccnc1` gave hERG protect -12.7, KCNQ1 act inactive, KCNK3 block inactive, KCNK9 block inactive, Kir21 block -1.41 and KCNQ1 block inactive.
Screening Cc1c(C(C)(C)C)sc(=NC(=O)c2ccccc2O)n1C returned hERG protect -4.9, KCNQ1 act inactive, KCNK3 block -9.65*, KCNK9 block inactive, Kir21 block -0.52, KCNQ1 block inactive, KCNK3 inh conf 65.0* and KCNK3 noninduced inactive.
`COCCN(C(=O)COC(=O)/C=C/c1ccc2ccccc2n1)c1c(N)n(Cc2ccccc2)c(=O)[nH]c1=O` gave hERG protect -10.3, KCNQ1 act inactive, KCNK3 block -12.1*, KCNK9 block inactive, Kir21 block -0.22, KCNQ1 block inactive, KCNK3 inh conf 55.0* and KCNK3 noninduced inactive.
CC1CC(C)CN(CCCNC(=O)c2ccc(N3CCCC3=O)cc2)C1 (configuration not stated) was read as hERG protect -5.9, KCNQ1 act inactive, KCNK3 block inactive, KCNK9 block inactive, Kir21 block -0.68 and KCNQ1 block inactive.
For O=C(NCC(=O)N(Cc1ccccc1)C(C(=O)NC1CCCCC1)c1ccco1)c1ccco1 (configuration not stated) the results were hERG protect -13.1, KCNQ1 act inactive, KCNK3 block inactive, KCNK9 block inactive, Kir21 block -0.35 and KCNQ1 block inactive.
`CCOC(=O)Cc1nnc(NC(=O)c2ncn[nH]2)s1` gave hERG protect -16.9, KCNQ1 act inactive, KCNK3 block inactive, KCNK9 block inactive, Kir21 block 0.15 and KCNQ1 block inactive.
`COc1ccc(C(=O)OCCOc2ccccc2C(C)=O)c(O)c1` gave hERG protect -9.3, KCNQ1 act inactive, KCNK3 block -9.77*, KCNK9 block inactive, Kir21 block 0.41, KCNQ1 block inactive, KCNK3 inh conf 119.3* and KCNK3 noninduced 0.137*.
CC1(C(=O)OCC(=O)Nc2nc(-c3ccc(F)c(F)c3)cs2)CC1(Cl)Cl (configuration not stated) was read as hERG protect -20.4, KCNQ1 act inactive, KCNK3 block -9.96*, KCNK9 block inactive, Kir21 block 0.4, KCNQ1 block inactive, KCNK3 inh conf 140.0* and KCNK3 noninduced 0.138*.
Screening Brc1ccc(-c2noc(COc3ccc4ccccc4c3)n2)o1 returned hERG protect -11.7, KCNQ1 act inactive, KCNK3 block -9.08*, KCNK9 block inactive, Kir21 block -3.4, KCNQ1 block inactive, KCNK3 inh conf 102.0* and KCNK3 noninduced inactive.
`Cc1[nH][nH]c(=O)c1C(c1c(C)[nH][nH]c1=O)c1cn(Cc2ccc(Cl)c(Cl)c2)c2ccccc12` gave hERG protect -8.2, KCNQ1 act inactive, KCNK3 block inactive, KCNK9 block inactive, Kir21 block -2.18 and KCNQ1 block inactive.
For O=C(COc1ccc(Br)cc1CNCCc1ccccc1)NCc1ccccc1 the results were hERG protect -27.6, KCNQ1 act inactive, KCNK3 block -11.2*, KCNK9 block inactive, Kir21 block -2.95, KCNQ1 block 7*, KCNK3 inh conf 102.0* and KCNK3 noninduced inactive.
`CCOC(=O)N1CCN(C(=O)CSCC(=O)Nc2nc(-c3ccc(-c4ccccc4)cc3)cs2)CC1` gave hERG protect -15.2, KCNQ1 act inactive, KCNK3 block -10.3*, KCNK9 block inactive, Kir21 block 0.46, KCNQ1 block 6*, KCNK3 inh conf 117.0* and KCNK3 noninduced 0.147*.
